Assay [1] has as its target Delta-type opioid receptor (Rattus norvegicus, UniProt P33533). Description: In vitro binding affinity against Opioid receptor delta 1 (DPDPE) in rat brain homogenates. In kind it is tissue-based. Summed up: (§1)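 Crude membranes from brain minus cerebellum, homogenized in 50 mM Tris, pH 7.4. Radioligands [3H]DAMGO 2 nM (μ), [3H]DPDPE 1.8 nM (δ), [3H]U69,593 1.1 nM (κ). Nonspecific binding defined with 10 μM naloxone. Compounds from DMSO stock; final DMSO ≤0.1%.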

Assay [2] addresses Kappa-type opioid receptor (Rattus norvegicus, UniProt P34975). Briefly: In vitro binding affinity against Opioid receptor kappa 1 in rat brain homogenates. In kind it is tissue-based. The essentials: as §1
Another assay concerns the target Mu-type opioid receptor (Rattus norvegicus, UniProt P33535). Description: In vitro binding affinity against Opioid receptor mu 1 (DAMGO) opioid receptor in rat brain homogenates. In kind it is tissue-based. The essentials: as §1
Assay [3] has as its system Mus musculus. Briefly: Comparison of the antinociceptive agonist/antagonist profile of activity by Phenylquinone-abdominal stretch test.(sc administration). The assay is classed as functional. Summed up: (§2)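 Mice, phenylquinone abdominal stretch, hot plate or tail flick tests. Compounds given sc in distilled water, 5% aqueous DMSO or 5% hydroxypropyl-β-cyclodextrin.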

Assay [4] concerns Mus musculus. Briefly: Comparison of the antinociceptive agonist/antagonist profile of activity by Tail Flick vs morphine test (sc administration); inactive up to 30 mg/kg. The assay is classed as functional, organism-based. The arrangement: dose 30 mg/kg.
For assay [5], the system named is Mus musculus. Briefly: Comparison of the antinociceptive agonist/antagonist profile of activity by tail flick test (sc administration); inactive up to 30 mg/kg. The assay is classed as functional, organism-based. The arrangement: dose 30 mg/kg. Summed up: as §2
The test system of assay [6] is Mus musculus. Description: Antagonism of morphine antinociceptive ED50 by the compound. Onset and Duration of morphine antagonist action in the mouse tail flick assay at a Pretreatment time of 24 hours.(sc administration). The assay is classed as functional. The essentials: (§3)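 Mice, tail flick test. Ether given sc (vehicle: distilled water, 5% aqueous DMSO or 5% hydroxypropyl-β-cyclodextrin), then morphine; pretreatment intervals from the standard 30 min up to 72 h. Antagonism taken as the shift in morphine antinociceptive ED50.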

Assay [7] relates to Mus musculus. Description: Antagonism of morphine antinociceptive ED50 by the compound. Onset and Duration of morphine antagonist action in the mouse tail flick assay at a Pretreatment time of 36 hours.(sc administration). In kind it is functional. Summed up: as §3
(In hot-plate and tail-flick tests a longer latency is read as antinociception.)

In assay [8] the test system is Mus musculus. Briefly: Antagonism of morphine antinociceptive ED50 by the compound. Onset and Duration of morphine antagonist action in the mouse tail flick assay at a Pretreatment time of 6 hours.(sc administration). In kind it is functional. Summed up:
as §3

The test system of assay [9] is Mus musculus. Description: Antagonism of morphine antinociceptive ED50 by the compound. Onset and Duration of morphine antagonist action in the mouse tail flick assay at a Pretreatment time of 72 hours.(sc administration). In kind it is functional. Summed up: as §3
The subject of assay [10] is Mus musculus. Description: Comparison of the antinociceptive agonist/antagonist profile of activity byhot plate test (sc administration); inactive up to 20 mg/kg. Further details: dose 20 mg/kg. In kind it is functional, organism-based. The essentials: as §2
Assay [11] is filed under the species Mus musculus. Description: Antagonist selectivity after a 24-h pretreatment period, in the mouse abdominal stretch assay using Bremazocine as the agonist. In kind it is functional, Abdomen. The essentials:
(§4)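 Mice, acetic acid abdominal stretch assay. Ether 32 mg/kg sc given 24 h beforehand (vehicle sterile water with 16% MeOH and 1% HCl). Agonist (morphine 3.2 mg/kg, BW373U86 10 mg/kg, or bremazocine) given sc 15 min before ip acetic acid. Read-out is % antagonism of the agonist effect.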

The subject of assay [12] is Mus musculus. Briefly: Antagonist selectivity after a 24-h pretreatment period, in the mouse abdominal stretch assay using morphine (3.2 mg/kg) as the agonist. The assay is classed as functional, Abdomen. The essentials:
as §4

The subject of assay [13] is Mus musculus. Briefly: Antagonist selectivity after a 24-h pretreatment period, in the mouse abdominal stretch assay using BW373U86 (10 mg/kg) as the agonist. The assay is classed as functional, Abdomen. The essentials:
as §4

Assay [14] relates to Mus musculus. Briefly: Antagonism of morphine antinociceptive ED50 by the compound. Onset and Duration of morphine antagonist action in the mouse tail flick assay at a Pretreatment time of 2 hr. (30 mg/kg sc administration). In kind it is functional. The essentials: as §3
The test system of assay [15] is Mus musculus. Briefly: Comparison of the antinociceptive agonist/antagonist profile of activity by Tail Flick vs morphine test.(sc administration). The assay is classed as functional.
Assay [16] relates to Mus musculus. Description: Comparison of the antinociceptive agonist/antagonist profile of activity by hot plate test.(sc administration); inactive up to 20 mg/Kg. The assay is classed as functional, organism-based. Summed up:
as §2

The subject of assay [17] is Mus musculus. Briefly: Comparison of the antinociceptive agonist/antagonist profile of activity by Tail Flick vs morphine test.(sc administration) inactive up to 30 mg/kg. Further details: dose 30 mg/kg. In kind it is functional, organism-based.
In assay [18] the test system is Mus musculus. Briefly: Comparison of the antinociceptive agonist/antagonist profile of activity by hot plate test.(sc administration).
Assay [19] is filed under the species Mus musculus. Description: Antinociceptive potency determined by mouse tail withdrawal assay. The assay is classed as functional. Summed up:
(§5)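 Mice, tail withdrawal test in 50 °C water. Ethers dissolved in sterile water containing 16% MeOH and 1% HCl and injected sc. ED50 in mg/kg and % MPE reported; means ± SEM from 6 animals.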

Assay [20] is filed under the species Mus musculus. Briefly: Percent MPE was evaluated in mouse tail withdrawal assay. The assay is classed as functional. The essentials:
as §5

Assay [21] has as its system Mus musculus. Description: Percent MPE was evaluated in mouse tail withdrawal assay at 32 mg/kg. In kind it is functional. The essentials:
as §5

Assay [22] relates to Mus musculus. Description: Comparison of the antinociceptive agonist/antagonist profile of activity by Tail Flick vs morphine test.(Inactive up to 30 mg/kg; sc administration). The assay is classed as functional, organism-based. Further details: dose 30 mg/kg.
In assay [23] the test system is Mus musculus. Description: Comparison of the antinociceptive agonist/antagonist profile of activity by tail flick test.(sc administration). In kind it is functional. Summed up:
as §2

The test system of assay [24] is Mus musculus. Description: Comparison of the antinociceptive agonist/antagonist profile of activity byhot plate test.(sc administration). The assay is classed as functional. Summed up: as §2
The test system of assay [25] is Mus musculus. Description: Effect of antagonist (Naltrindole, 10 mg/kg for a pretreatment time of 15 min)on the inhibition of acetic acid-induced abdominal stretches by the compound (10 mg/kg sc). The assay is classed as functional, Abdomen. The essentials: (§6)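 Mice, acetic acid abdominal stretch assay (stretches induced by ip acetic acid). Ether 10 mg/kg sc, given after a selective antagonist: β-FNA 32 mg/kg at 24 h, naltrindole 10 mg/kg at 15 min, or nor-BNI 32 mg/kg at 24 h beforehand. Read-out is % antagonism.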

Assay [26] relates to Mus musculus. Briefly: Effect of antagonist (Nor-BNI, 32 mg/kg for a pretreatment time of 24 h) on the inhibition of acetic acid-induced abdominal stretches by the compound (10 mg/kg sc). The assay is classed as functional, Abdomen. Summed up:
as §6

Assay [27] deals with Mus musculus. Description: Effect of antagonist (beta-FNA, 32 mg/kg for a pretreatment time of 24 h) on the inhibition of acetic acid-induced abdominal stretches by the compound (10 mg/kg sc). The assay is classed as functional, Abdomen. The essentials: as §6

Activity calls are given as the source filed them. The calls are words filed in the database; no cut-off is given here.

Sequence of Kappa-type opioid receptor (P34975 whole entry): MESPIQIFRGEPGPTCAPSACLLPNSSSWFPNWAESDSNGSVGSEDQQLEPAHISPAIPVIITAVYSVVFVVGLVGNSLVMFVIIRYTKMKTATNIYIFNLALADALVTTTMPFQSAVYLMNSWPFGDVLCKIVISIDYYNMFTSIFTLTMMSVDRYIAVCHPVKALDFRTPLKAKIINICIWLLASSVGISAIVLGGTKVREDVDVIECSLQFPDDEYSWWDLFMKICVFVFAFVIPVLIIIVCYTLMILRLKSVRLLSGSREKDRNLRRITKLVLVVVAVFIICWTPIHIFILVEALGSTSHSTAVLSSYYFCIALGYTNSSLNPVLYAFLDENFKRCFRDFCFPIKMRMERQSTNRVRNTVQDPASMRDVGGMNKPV
Sequence of Delta-type opioid receptor (P33533 whole entry): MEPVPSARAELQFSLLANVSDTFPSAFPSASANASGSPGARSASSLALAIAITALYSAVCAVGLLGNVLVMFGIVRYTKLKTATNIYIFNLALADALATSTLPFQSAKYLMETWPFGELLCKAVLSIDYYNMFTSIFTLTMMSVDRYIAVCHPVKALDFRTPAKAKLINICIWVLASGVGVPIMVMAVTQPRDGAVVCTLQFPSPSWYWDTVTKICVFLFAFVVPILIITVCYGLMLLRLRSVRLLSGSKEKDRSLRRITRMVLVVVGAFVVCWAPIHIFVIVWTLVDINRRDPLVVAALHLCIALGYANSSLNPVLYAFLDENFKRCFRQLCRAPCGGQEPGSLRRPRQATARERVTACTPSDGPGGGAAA
Sequence of Mu-type opioid receptor (P33535 whole entry): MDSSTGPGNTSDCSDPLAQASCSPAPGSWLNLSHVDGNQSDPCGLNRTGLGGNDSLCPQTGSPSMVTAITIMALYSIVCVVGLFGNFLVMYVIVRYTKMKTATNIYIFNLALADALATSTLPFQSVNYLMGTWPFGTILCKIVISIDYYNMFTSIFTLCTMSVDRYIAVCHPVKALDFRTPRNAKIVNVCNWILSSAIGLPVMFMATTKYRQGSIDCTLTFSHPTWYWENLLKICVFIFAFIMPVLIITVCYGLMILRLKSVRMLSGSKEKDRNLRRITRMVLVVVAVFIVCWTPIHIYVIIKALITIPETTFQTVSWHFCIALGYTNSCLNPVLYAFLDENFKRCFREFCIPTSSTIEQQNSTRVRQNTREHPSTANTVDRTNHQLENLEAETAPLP

As for `CC(C)Oc1ccc2c3c1O[C@H]1C(=O)CC[C@@]4(NC(=O)/C=C/c5ccc(Cl)cc5)[C@@H](C2)N(CC2CC2)CC[C@]314`, the values for the inhibitory constant (Ki) (in assay [1]; in assay [2]; on Mu-type opioid receptor) were 0.0964 µM, 0.0149 µM and 0.0598 µM, respectively.

Regarding `O=C(/C=C/c1ccc(Cl)cc1)N[C@@]12CCC(=O)[C@@H]3Oc4c(OCC5CC5)ccc5c4[C@@]31CCN(CC1CC1)[C@@H]2C5`, in the assay with Mus musculus [3], the ED50 was 6.7 mg/kg. In addition, the ED50 result with Mus musculus [4], in the assay on Mus musculus [5] and with Mus musculus [10] was “inactive” in each case. Moreover, the AD50 in the assay on Mus musculus [6] was determined as 3.41 mg/kg; in the assay on Mus musculus [7], 6.82 mg/kg; in the assay on Mus musculus [8] it was 0.97 mg/kg; with Mus musculus [9] it was 11.39 mg/kg. The Antagonism in the assay filed under Mus musculus [11] was 19%; with Mus musculus [12], 100%; in the assay with Mus musculus [13], 0%; in the assay with Mus musculus [14], 57%. Further, the inhibition constant Ki is 0.0565 µM in [1], 0.131 µM in assay [2] and 0.0076 µM on Mu-type opioid receptor.

Take `O=C(/C=C/c1ccc(Cl)cc1)N[C@@]12CCC(=O)[C@@H]3Oc4c(O)ccc5c4[C@@]31CCN(CC1CC1)[C@@H]2C5` [CLOCINNAMOX]: the figures for the Ki (in assay [1]; in [2]; at Mu-type opioid receptor) were 0.0125 µM, 0.0054 µM and 0.009 µM, respectively.

With `COc1ccc2c3c1O[C@H]1C(=O)CC[C@@]4(NC(=O)/C=C/c5ccc(Cl)cc5)[C@@H](C2)N(CC2CC2)CC[C@]314`, the ED50 in the assay with Mus musculus [3] was determined as 0.2 mg/kg; in the assay on Mus musculus [15], 6 mg/kg. Further, the ED50 entry with Mus musculus [16] and in the assay on Mus musculus [5] was “inactive” each time.

On to `COC(=O)COc1ccc2c3c1O[C@H]1C(=O)CC[C@@]4(NC(=O)/C=C/c5ccc(Cl)cc5)[C@@H](C2)N(CC2CC2)CC[C@]314`, for which the results for the Ki (in [1]; in [2]; at Mu-type opioid receptor) were 0.0248 µM, 0.0954 µM and 0.0076 µM, respectively.

With `CN1CC[C@]23c4c5ccc(O)c4O[C@H]2[C@@H](O)C=C[C@H]3[C@H]1C5` [MORPHINE], the ED50 result with Mus musculus [17] is “inactive”. Besides, the results for the ED50 in the assay with Mus musculus [18] and in the assay listed under Mus musculus [19] were 0.9 mg/kg and 17.9 mg/kg, respectively. The MPE in the assay listed under Mus musculus [20] was 100%.

Molecule `CCCOc1ccc2c3c1O[C@H]1C(=O)CC[C@@]4(NC(=O)/C=C/c5ccc(Cl)cc5)[C@@H](C2)N(CC2CC2)CC[C@]314` had an MPE in the assay with Mus musculus [21] of 35%. Besides, the Ki in assay [1] was 0.0826 µM; in assay [2] it was 0.0191 µM; at Mu-type opioid receptor it was 0.0246 µM.

For `C#CCOc1ccc2c3c1O[C@H]1C(=O)CC[C@@]4(NC(=O)/C=C/c5ccc(Cl)cc5)[C@@H](C2)N(CC2CC2)CC[C@]314`, the ED50 with Mus musculus [3] amounted to 0.3 mg/kg; in the assay with Mus musculus [23], 1.2 mg/kg; in the assay listed under Mus musculus [19], 6.3 mg/kg; in the assay on Mus musculus [24], 0.3 mg/kg. Further, the ED50 result with Mus musculus [22] was “inactive”. Moreover, the AD50 was found to be 4.06 mg/kg in the assay with Mus musculus [6], 3.02 mg/kg with Mus musculus [7] and 14.11 mg/kg in the assay on Mus musculus [8]. Further, the Antagonism with Mus musculus [9] is on record as 36%; in the assay listed under Mus musculus [11], 7%; with Mus musculus [12] it was 96%; in the assay with Mus musculus [25], 3.9%; in the assay on Mus musculus [26], 4.8%; in the assay on Mus musculus [27], 100%. The Antagonism is given as 38% in the assay with Mus musculus [13] and 17% with Mus musculus [14]. This molecule had an MPE in the assay filed under Mus musculus [20] of 100%. The values for the Ki (in assay [1]; in assay [2]; at Mu-type opioid receptor) were 0.0213 µM, 0.0191 µM and 0.0016 µM, respectively.

`N#CCOc1ccc2c3c1O[C@H]1C(=O)CC[C@@]4(NC(=O)/C=C/c5ccc(Cl)cc5)[C@@H](C2)N(CC2CC2)CC[C@]314`: it took a dose of 20.8 mg/kg to reach the 50% effect level in the assay listed under Mus musculus [19] (ED50). This molecule also registered an MPE in the assay filed under Mus musculus [20] of 78%. Further, the figures for the Ki (in assay [1]; in [2]; on Mu-type opioid receptor) were 0.0895 µM, 0.018 µM and 0.0124 µM, respectively.

The molecule `C=CCOc1ccc2c3c1O[C@H]1C(=O)CC[C@@]4(NC(=O)/C=C/c5ccc(Cl)cc5)[C@@H](C2)N(CC2CC2)CC[C@]314` showed an ED50 in the assay filed under Mus musculus [19] of 11.1 mg/kg. The MPE in the assay listed under Mus musculus [20] was 100%. Further, the Ki in [1] stood at 0.0654 µM; in assay [2], 0.0179 µM; on Mu-type opioid receptor it was 0.0089 µM.

The Ki is the dissociation constant of the complex between target and ligand, obtained from inhibition or displacement. In general, ED50 refers to the midpoint of the dose-response relation.
